Measured values taken from ChEMBL document CHEMBL1121998, “Synthesis and hypoglycemic activity of phenylalkyloxiranecarboxylic acid derivatives” (J Med Chem, 1982).
Activity calls are given as the source filed them. The rule behind the calls is not given here.

What was measured:
[1] = system: Rattus norvegicus; experiment: Ability to decrease blood glucose levels in fasted rats at the dose of 0.6 mmol/kg was determined; No effect; format: functional, organism-based
In short: (§1)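 Male Sprague–Dawley SIV-50 or Mus Rattus rats (160–200 g), 6–12 per group, fasted overnight. Oral tube dosing as neutral aqueous solution or 1:1 Cremophor EL/water emulsion, 10 mL/kg. Retro-orbital blood taken before and at 2, 4 and 6 h; glucose measured enzymatically (HK/G6PDH). Change expressed relative to controls; two-sided Student's t test.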

[2] = Tested for its effect on hepatic epoxide hydrolase; No significant inhibition up to 1e-3 mol/L
[3] = system: Rattus norvegicus; experiment: Ability to decrease blood glucose levels in fasted rats at the dose of 0.6 mmol/kg was determined; format: functional; in short: as §1
[4] = organism: Rattus norvegicus; experiment: Effective dose at which 50% of the rats show at least a 25% decrease of blood glucose levels compared to controls; format: functional
In short: (§2)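 Overnight-fasted male rats (Sprague–Dawley SIV-50 or Mus Rattus, 160–200 g), 6–12 per group, dosed orally at 10 mL/kg as neutral aqueous solution or 1:1 Cremophor EL/water emulsion. Retro-orbital blood glucose by HK/G6PDH before and 2, 4, 6 h post-dose. ED50 (25%) = dose at which 50% of rats show ≥25% fall versus controls. Derived by linear or log-linear regression over at least four doses.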

[5] = organism: Rattus norvegicus; experiment: Effective dose at which 50% of the rats show at least a 25% decrease of blood glucose levels compared to controls; Not feasible; format: functional, organism-based; in short: as §2
[6] = Compound was tested for its lethality in mice when administered perorally; format: ADME, organism-based; details: mouse, in vivo, po
In short: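 Groups of five female NMR mice (22-26 g), water ad libitum, food reduced to 50 g/kg body weight 18 h before dosing; single oral administration.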

[7] = organism: Rattus norvegicus; experiment: Effective dose at which 50% of the rats show at least a 25% decrease of blood glucose levels compared to controls; Reverse effect at higher dose

Compound	Decrease [1]	Effect [2]	Decrease [3]	ED50 [4]	further results
CCOC(=O)C1(CCCc2ccc(C(C)(C)C)cc2)CO1 (stereo not given)	inactive	–	–	–	–
CCOC(=O)C1(CCCc2ccc(Cl)cc2)OC12CCCCC2 (stereo not given)	inactive	–	–	–	–
CCOC(=O)C1(Cc2ccccc2)CO1 (stereo not given)	inactive	No significant inhibition up to 1e-3 mol/L	–	–	–
CCOC(=O)C1(CCCc2ccc(C)cc2)CO1 (stereo not given)	–	No significant inhibition up to 1e-3 mol/L	<27%	–	–
CCNC(=O)C1(CCCc2ccccc2)CO1 (stereo not given)	inactive	–	–	–	–
CCOC(=O)C1(CCCCCCCCc2ccccc2)CO1 (stereo not given)	inactive	–	–	–	–
CCOC(=O)C1(CCCc2ccccc2)CO1 (stereo not given)	–	No significant inhibition up to 1e-3 mol/L	<19%	1170 µmol/kg	–
CCOC(=O)C1(CCCc2ccccc2Cl)CO1 (stereo not given)	–	–	<11%	–	–
COC(=O)C1OC1CCCc1ccccc1 (stereo not given)	inactive	–	–	–	–
CCOC(=O)C1OC1CCc1ccccc1 (stereo not given)	inactive	–	–	–	–
CCOC(=O)C1(CCCCCCc2ccccc2)CO1 (stereo not given)	–	–	24%	–	ED50 [5]: inactive
O=C([O-])C1(CCCCCc2ccc(Cl)cc2)CO1.[Na+] (stereo not given)	–	No significant inhibition up to 1e-3 mol/L	80%	30 µmol/kg	LD50 [6]: 1640 µmol/kg
CCOC(=O)C1(CCCCCCCc2ccccc2)CO1 (stereo not given)	–	–	18%	–	ED50 [5]: inactive
CCOC(=O)C1(CCc2ccccc2)CO1 (stereo not given)	inactive	No significant inhibition up to 1e-3 mol/L	–	–	–
CCOC(=O)C1(CCCc2cc(Cl)ccc2OC)CO1 (stereo not given)	inactive	–	–	–	–
CCOC(=O)C1(CCCc2ccc(Cl)cc2)OC1(C)C (stereo not given)	–	–	10%	–	–
O=C([O-])C1(CCCc2ccc(Cl)cc2)CO1.[Na+] (stereo not given)	–	–	<68%	180 µmol/kg	–

Compound	Decrease [1]	Effect [2]	Decrease [3]	ED50 [4]	further results
CCOC(=O)C1(CCCc2ccccc2)OC12CCCCC2 (stereo not given)	inactive	–	–	–	–
NC(=O)C1(CCCc2ccccc2)CO1 (stereo not given)	inactive	–	–	–	–
O=C([O-])C1(CCCc2cccc(C(F)(F)F)c2)CO1.[Na+] (stereo not given)	–	No significant inhibition up to 1e-3 mol/L	<77%	80 µmol/kg	–
CCOC(=O)C1(CCCc2ccc(Cl)c(Cl)c2)CO1 (stereo not given)	–	No significant inhibition up to 1e-3 mol/L	<29%	330 µmol/kg	LD50 [6]: 2870 µmol/kg
CCOC(=O)C1(CCCc2ccc(Cl)cc2)CO1 (stereo not given)	–	No significant inhibition up to 1e-3 mol/L	<30%	200 µmol/kg	LD50 [6]: 2720 µmol/kg
CCOC(=O)C1(CCCCc2ccccc2)CO1 (stereo not given)	–	No significant inhibition up to 1e-3 mol/L	<44%	600 µmol/kg	–
CCOC(=O)C1(CCCCCc2ccccc2)CO1 (stereo not given)	–	No significant inhibition up to 1e-3 mol/L	<18%	–	LD50 [6]: 880 µmol/kg; ED50 [7]: 80 µmol/kg
CCOC(=O)C1(CCCc2ccc(F)cc2)CO1 (stereo not given)	–	–	<37%	–	LD50 [6]: 3960 µmol/kg
CCOC(=O)C1(CCCc2cccc(C(F)(F)F)c2)CO1 (stereo not given)	–	No significant inhibition up to 1e-3 mol/L	<47%	170 µmol/kg	LD50 [6]: 860 µmol/kg
CCN(CC)C(=O)C1(CCCc2ccccc2)CO1 (stereo not given)	inactive	–	–	–	–
CCOC(=O)C1(CCCCCCCc2ccc(Cl)cc2)CO1 (stereo not given)	–	–	<49%	270 µmol/kg	LD50 [6]: 950 µmol/kg
CCOC(=O)C1(CCCc2cccc(Cl)c2)CO1 (stereo not given)	–	–	<26%	680 µmol/kg	–
O=C([O-])C1(CCCCCc2ccccc2)CO1.[Na+] (stereo not given)	–	No significant inhibition up to 1e-3 mol/L	<29%	–	LD50 [6]: 1060 µmol/kg; ED50 [5]: inactive
CCOC(=O)C1(CCCCCc2ccc(Cl)cc2)CO1 (stereo not given)	–	No significant inhibition up to 1e-3 mol/L	80%	20 µmol/kg	LD50 [6]: 930 µmol/kg
CCOC(=O)C1(CCCc2ccccc2)OC1(C)C (stereo not given)	inactive	–	–	–	–
CCOC(=O)C1(CCCc2ccc(OC)cc2)CO1 (stereo not given)	inactive	–	–	–	–
